{"source": "paper PMC5773961", "about": "(British Journal of Pharmacology, 2017)", "key": {"α6β3γ2 GABAA receptors": {"target": "α6β3γ2 GABAA receptors (Rattus norvegicus, UniProt P30191+P63079)", "sequence (P30191 20-453)": "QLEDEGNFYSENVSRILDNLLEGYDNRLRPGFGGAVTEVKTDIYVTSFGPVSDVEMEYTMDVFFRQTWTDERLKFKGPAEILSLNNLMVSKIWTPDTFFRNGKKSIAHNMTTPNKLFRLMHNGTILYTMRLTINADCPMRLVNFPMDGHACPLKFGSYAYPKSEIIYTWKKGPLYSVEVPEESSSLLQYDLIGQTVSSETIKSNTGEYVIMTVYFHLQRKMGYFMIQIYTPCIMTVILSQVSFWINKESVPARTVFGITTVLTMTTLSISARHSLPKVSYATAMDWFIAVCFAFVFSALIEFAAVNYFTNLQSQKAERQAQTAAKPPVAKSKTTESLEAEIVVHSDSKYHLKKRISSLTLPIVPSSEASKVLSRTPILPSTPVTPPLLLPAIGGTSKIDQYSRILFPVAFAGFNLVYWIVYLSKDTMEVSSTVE", "sequence (P63079 26-473)": "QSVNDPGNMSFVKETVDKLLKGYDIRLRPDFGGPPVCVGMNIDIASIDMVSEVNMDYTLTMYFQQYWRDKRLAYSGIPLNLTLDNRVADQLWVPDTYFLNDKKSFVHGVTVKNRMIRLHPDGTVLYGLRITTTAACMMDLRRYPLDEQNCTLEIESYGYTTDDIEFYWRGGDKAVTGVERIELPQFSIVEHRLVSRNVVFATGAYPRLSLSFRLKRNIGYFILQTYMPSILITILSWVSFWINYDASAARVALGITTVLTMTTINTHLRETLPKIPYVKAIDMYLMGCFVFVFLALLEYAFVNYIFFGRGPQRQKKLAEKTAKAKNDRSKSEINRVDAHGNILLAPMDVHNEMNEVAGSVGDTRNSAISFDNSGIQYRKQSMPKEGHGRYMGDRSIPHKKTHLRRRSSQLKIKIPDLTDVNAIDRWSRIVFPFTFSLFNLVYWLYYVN", "sequence (P18508 39-466 partner)": "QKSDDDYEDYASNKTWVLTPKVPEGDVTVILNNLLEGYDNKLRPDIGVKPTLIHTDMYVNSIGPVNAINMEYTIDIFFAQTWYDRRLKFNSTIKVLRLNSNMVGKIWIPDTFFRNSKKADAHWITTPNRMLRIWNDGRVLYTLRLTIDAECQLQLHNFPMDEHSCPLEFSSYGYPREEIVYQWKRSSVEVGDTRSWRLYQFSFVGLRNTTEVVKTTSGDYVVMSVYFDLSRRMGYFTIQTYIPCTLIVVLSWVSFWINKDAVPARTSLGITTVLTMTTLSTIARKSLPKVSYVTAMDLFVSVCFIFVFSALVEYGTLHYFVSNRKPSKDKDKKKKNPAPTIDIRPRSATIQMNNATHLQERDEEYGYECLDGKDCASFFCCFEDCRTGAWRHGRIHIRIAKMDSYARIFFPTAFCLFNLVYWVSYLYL", "format": "cell-based", "settings": "for modulation of GABA EC3–5 currents in screening of compounds 5–9, in words: 10 μM compound, comparable to compound 3", "in_short": "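Oocytes (X. laevis, stage 5–6, defolliculated) received 2.5 ng of rat α6:β3:γ2 mRNA at 3:1:5, or γ2‐β3‐α6 triple plus β3‐α6 double concatemer cRNA at 1:1. Incubated ≥36 h at 18°C. TEVC at −60 mV, room temperature. Per-oocyte GABA EC3–5 co-applied with test compound(s) at various concentrations, 0.1% DMSO final. Hill fit for EC50. ≥3 oocytes from two batches.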"}, "α1β3γ2 GABAA receptors": {"target": "α1β3γ2 GABAA receptors (Rattus norvegicus, UniProt P62813+P63079)", "sequence (P62813 28-455)": "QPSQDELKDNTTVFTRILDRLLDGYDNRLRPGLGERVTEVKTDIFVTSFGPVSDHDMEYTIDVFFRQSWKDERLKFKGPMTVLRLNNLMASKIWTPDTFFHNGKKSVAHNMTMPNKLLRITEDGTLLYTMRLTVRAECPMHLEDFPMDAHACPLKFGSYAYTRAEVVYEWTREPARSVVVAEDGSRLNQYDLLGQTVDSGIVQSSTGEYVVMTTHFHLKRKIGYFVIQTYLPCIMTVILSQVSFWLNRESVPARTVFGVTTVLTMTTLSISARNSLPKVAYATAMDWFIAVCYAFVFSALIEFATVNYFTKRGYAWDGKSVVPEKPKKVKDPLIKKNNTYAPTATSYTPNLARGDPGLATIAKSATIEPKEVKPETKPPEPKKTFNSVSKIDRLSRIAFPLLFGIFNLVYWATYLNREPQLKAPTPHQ", "sequence (P63079 26-473)": "as the sequence (P63079 26-473) above", "sequence (P18508 39-466 partner)": "as the sequence (P18508 39-466 partner) above", "format": "cell-based", "settings": "for % modulation of GABA EC3–5 currents: 10 μM compound, control (GABA) = EC3–5", "in_short": "(§1)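 Rat α and β3/γ2 subunit mRNA (2.5 ng total) injected into defolliculated stage 5–6 X. laevis oocytes. Ratio α:β3:γ2 was 1:1:5 for α1, α2, α3 and α5, and 3:1:5 for α4. Oocytes held ≥36 h at 18°C in NDE. TEVC was run at −60 mV at room temperature under 6 mL·min−1 NDE perfusion. Per-oocyte GABA EC3–5 co-applied with test compound in 0.1% DMSO final. ≥3 oocytes from two batches.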"}, "α1β3 receptors": {"target": "α1β3 receptors (Rattus norvegicus, UniProt P62813+P63079)", "sequence (P62813 28-455)": "as the sequence (P62813 28-455) above", "sequence (P63079 26-473)": "as the sequence (P63079 26-473) above", "test": "Two-electrode voltage clamp, α1β3 versus α1β3γ2 receptors", "format": "cell-based", "settings": "independence from γ2 subunit", "in_short": "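Two-electrode voltage clamp of rat subunit mRNA-injected X. laevis oocytes, ≥36 h at 18°C in NDE (pH 7.5) before recording. Held at −60 mV at room temperature under continuous NDE flow. GABA titrated per oocyte to EC3–5 and co-applied with test compound, 0.1% DMSO final.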"}, "[1]": {"system": "benzodiazepine (BZD) receptor", "settings": "ref Czernik et al., 1982; cited from earlier work"}, "[2]": {"system": "αxβ3γ2 (x = 1–5) GABAA receptors", "format": "cell-based, rat", "in_short": "as §1"}, "[3]": {"system": "αxβ3γ2 (x = 1–5) GABAA receptors", "settings": "non‐α6, αxβ3γ2 receptors; 10 μM; ref Varagic et al., 2013a; cited from earlier work"}, "α6+/γ2− BZ site": {"target": "α6+/γ2− BZ site (Rattus norvegicus, UniProt P18508+P30191)", "sequence (P30191 20-453)": "as the sequence (P30191 20-453) above", "sequence (P18508 39-466)": "as the sequence (P18508 39-466 partner) above", "test": "Saturation binding of [3H]Ro15-4513 to rat cerebellar membranes", "settings": "presence of diazepam, rat cerebellum, n=3"}, "α5β3γ2 GABAA receptors": {"target": "α5β3γ2 GABAA receptors (Rattus norvegicus, UniProt P19969+P63079)", "sequence (P19969 32-464 limits assumed)": "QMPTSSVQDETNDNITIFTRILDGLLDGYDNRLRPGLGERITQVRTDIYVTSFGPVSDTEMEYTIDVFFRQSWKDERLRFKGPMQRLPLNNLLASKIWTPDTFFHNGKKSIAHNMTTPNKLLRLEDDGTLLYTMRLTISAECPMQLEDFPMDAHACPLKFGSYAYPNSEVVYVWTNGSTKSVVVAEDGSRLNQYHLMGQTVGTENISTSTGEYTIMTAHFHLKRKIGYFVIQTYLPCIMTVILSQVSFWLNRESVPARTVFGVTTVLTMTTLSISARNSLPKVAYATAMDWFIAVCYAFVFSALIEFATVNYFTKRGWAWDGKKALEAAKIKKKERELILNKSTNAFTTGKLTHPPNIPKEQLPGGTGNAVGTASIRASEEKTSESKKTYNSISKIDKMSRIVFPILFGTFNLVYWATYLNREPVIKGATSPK", "sequence (P63079 26-473)": "as the sequence (P63079 26-473) above", "sequence (P18508 39-466 partner)": "as the sequence (P18508 39-466 partner) above", "format": "cell-based", "in_short": "as §1"}, "[4]": {"test": "Solubility limit in the assay buffer", "format": "physicochemical", "settings": "aqueous buffer"}, "[5]": {"system": "αxβ3γ2 (x = 1–6) GABAA receptors", "format": "cell-based, rat"}, "[6]": {"settings": "α6β3γ2, 1 μM compound, control (GABA) = EC3–5"}}, "note": "Read-outs that look alike come from different tables or passages of the source."}
{"smiles": "O=C(O)c1cccc(-n2nc3c4cc(Cl)ccc4[nH]cc-3c2=O)c1", "note": "[Compound 9, 3‐(8‐chloro‐3‐oxo‐2H,3H,5H‐pyrazolo[4,3‐c]quinolin‐2‐yl)benzoic acid]", "values": [{"measurement": "% modulation of GABA EC3–5 currents", "setting": "α6β3γ2 GABAA receptors; [6]", "value": "more than 150%"}, {"measurement": "modulation of GABA EC3–5 currents in screening of compounds 5–9, in words", "setting": "α6β3γ2 GABAA receptors; α6β3γ2", "value": "strongest modulation"}, {"measurement": "type of modulation", "setting": "α1β3γ2 GABAA receptors", "value": "negative allosteric modulation"}, {"measurement": "% modulation of GABA EC3–5 currents", "setting": "α1β3γ2 GABAA receptors", "value": "17.9 ± 7.4", "unit": "%"}, {"measurement": "modulatory effects in α1β3γ2 and α1β3", "setting": "α1β3 receptors", "value": "overlapping"}]}
{"smiles": "O=C1C2C=Nc3ccccc3C2=NN1c1ccccc1", "note": "(stereo not shown) [CGS8216]", "values": [{"measurement": "concentrations displacing [3H]‐flunitrazepam and [3H]‐diazepam binding", "setting": "[1]", "value": "subnanomolar"}]}
{"smiles": "Cc1cccc(-n2nc3c4cc(Cl)ccc4[nH]cc-3c2=O)c1", "note": "[Compound 5, 8‐chloro‐2‐(3‐methylphenyl)‐2H,3H,5H‐pyrazolo‐[4,3‐c]quinolin‐3‐one]", "values": [{"measurement": "% modulation of GABA EC3–5 currents", "setting": "α6β3γ2 GABAA receptors; [6]", "value": "more than 150%"}, {"measurement": "modulation of GABA EC3–5 currents in screening of compounds 5–9, in words", "setting": "α6β3γ2 GABAA receptors; α6β3γ2", "value": "strongest modulation"}, {"measurement": "% modulation of GABA EC3–5 currents", "setting": "α1β3γ2 GABAA receptors", "value": "210.7 ± 17", "unit": "%"}, {"measurement": "modulatory effects in α1β3γ2 and α1β3", "setting": "α1β3 receptors", "value": "overlapping"}]}
{"smiles": "Nc1cccc(-n2nc3c4cc(Cl)ccc4[nH]cc-3c2=O)c1", "note": "[Compound 8, 2‐(3‐aminophenyl)‐8‐chloro‐2H,3H,5H‐pyrazolo[4,3‐c]quinolin‐3‐one]", "values": [{"measurement": "modulation of GABA EC3–5 currents in screening of compounds 5–9, in words", "setting": "α6β3γ2 GABAA receptors; α6β3γ2", "value": "strongest modulation"}]}
{"smiles": "COc1cccc(-n2nc3c4cc(Cl)ccc4[nH]cc-3c2=O)c1", "note": "[Compound 3, 8‐chloro‐2‐(3‐methoxyphenyl)‐2H,3H,5H‐pyrazolo[4,3‐c]quinolin‐3‐one]", "values": [{"measurement": "EC50", "setting": "α6β3γ2 GABAA receptors", "value": 3.1, "unit": "µM"}, {"measurement": "% modulation of GABA EC3–5 currents", "setting": "α6β3γ2 GABAA receptors; α6β3γ2, 10 μM compound concentration, control GABA EC3–5 = 100%", "value": "around 300%"}, {"measurement": "type of modulation", "setting": "α1β3γ2 GABAA receptors", "value": "null (silent) modulator"}, {"measurement": "effect on positive GABA current modulation by compound 2 (1 μM)", "setting": "α1β3γ2 GABAA receptors; co-application of 10 and 30 μM", "value": "reduced the modulatory effect of compound 2"}, {"measurement": "modulatory activity", "setting": "[2]", "value": "completely abolished"}]}
{"smiles": "COc1ccc(-n2nc3c4ccc(OC)cc4[nH]cc-3c2=O)cc1", "note": "[PZ‐II‐029]", "values": [{"measurement": "residual modulatory activity, % of control GABA currents", "setting": "[3]", "value": "roughly 200%"}]}
{"smiles": "CCOC(=O)c1ncn2c1CN(C)C(=O)c1cc(N=[N+]=[N-])ccc1-2", "note": "[[3H]Ro15-4513]", "values": [{"measurement": "Kd", "setting": "α6+/γ2− BZ site", "value": "1.4 ± 0.1", "unit": "nM"}]}
{"smiles": "COc1ccccc1-n1nc2c3cc(Cl)ccc3[nH]cc-2c1=O", "note": "[Compound 4, 8‐chloro‐2‐(2‐methoxyphenyl)‐2H,3H,5H‐pyrazolo[4,3‐c]quinolin‐3‐one]", "values": [{"measurement": "effect on modulation elicited by compound 3 (3 μM)", "setting": "α6β3γ2 GABAA receptors; α6β3γ2, co-application up to 30 μM", "value": "unable to abolish the modulatory effect"}, {"measurement": "modulatory activity", "setting": "α5β3γ2 GABAA receptors", "value": "weak negative modulatory activity"}, {"measurement": "solubility", "setting": "[4]", "value": 30, "unit": "µM"}, {"measurement": "positive allosteric modulation (PAM) activity", "setting": "[5]", "value": "abolished any positive allosteric modulation (PAM) activity"}]}
